Screening data from PubChem BioAssay.
PostGolgi yeast = phenotypic screen on post-Golgi transport, primary screen; 0.9% of 98,000 active; post-Golgi transport phenotypic cell assay; AID 739, 2007; inhibition, % at 10 µM;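 also: yeast cells grown in 1536-well plates; yeast grown about 18 h at 30C before absorbance read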
tolC growth inh = growth inhibitors of E. coli tolC mutant, primary screen, strain BW25113 ΔtolC::kan, 384-well; 2.2% of 65,000 active; growth inhibition, % at 10 µM (by protocol); AID 573, 2007; OD615;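 active = growth inhibition at or above a cutoff equal to the mean over every tested compound plus 3 SD, cut at about 60% in these data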;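 also: growth measured after 20 h incubation at 37 °C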
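Test system: E. coli BW25113 ΔtolC::kan bacteria | Medium: Kanamycin-containing LB broth (50 µg/mL) | Dosing: One dose of 10 µM final | Times: 20 h incubation with compound, 37 °C | Detection: Optical density read at 615 nm | Read-out basis: Percent growth inhibition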
hDAT+cocaine = changed hDAT dopamine uptake under cocaine IC80, either direction, primary screen, cocaine antagonist project, cell-based, LLC-PK1 hDAT, [14C]-dopamine uptake, MLSMR; Sodium-dependent dopamine transporter (Homo sapiens), Q01959; LLC-PK1 hDAT cells, [14C]-dopamine uptake with cocaine IC80; actives deviate in either direction; B-score at 10 µM; 1.3% of 110,000 active; AID 449768, 2010;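 active = Z score or B-score, a plate-position-corrected score, falls beyond the plate's 99.7% confidence bounds, in either direction; inactive = both scores lie inside the 99.7% bounds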;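 also: scored against the spread of the other compound wells on the same plate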
D1 allo mod = D1 CRE-luciferase signal change, two-sided – cell-based, HEK293 D1, dopamine EC30, D1 allosteric modulator project, primary screen; dopamine EC30 potentiation; actives deviate in either direction; B-score at 10 µM; 5.9% of 58,000 active; AID 641, 2007;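 active = luminescence count or its row- and column-corrected plate score outside the 99.7% band of the plate's sample wells, on either side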
Target sequence (P21728 whole entry, looked up): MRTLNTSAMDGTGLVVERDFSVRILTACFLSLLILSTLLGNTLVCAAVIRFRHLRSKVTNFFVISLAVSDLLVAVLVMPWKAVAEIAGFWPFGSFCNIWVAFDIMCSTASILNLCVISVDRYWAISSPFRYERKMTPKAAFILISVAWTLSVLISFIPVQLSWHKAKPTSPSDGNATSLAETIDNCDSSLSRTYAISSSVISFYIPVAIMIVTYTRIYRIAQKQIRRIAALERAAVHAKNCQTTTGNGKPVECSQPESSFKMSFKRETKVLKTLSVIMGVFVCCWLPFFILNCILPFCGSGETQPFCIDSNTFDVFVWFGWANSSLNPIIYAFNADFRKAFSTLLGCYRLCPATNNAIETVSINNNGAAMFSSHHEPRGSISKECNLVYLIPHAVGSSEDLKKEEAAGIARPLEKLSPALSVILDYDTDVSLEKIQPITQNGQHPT
PostGolgi ctrl = growth inhibition of yeast control strain, primary screen, counter-screen for post-Golgi transport modulator project; efflux-deficient yeast background strain, growth absorbance A615, 16 h; inhibition, % at 10 µM; 5% of 98,000 active; AID 738, 2007
E coli WT exp = growth inhibitors of wild-type E. coli, primary screen, strain BW25113, expanded library, OD600. AID 710, 2007. OD600 absorbance. growth inhibition, % at 100 µM. 0.15% of 98,000 active;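 active = growth inhibition above about 50% at one test dose, limit read from the data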;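 also: growth measured after 20 h incubation at 37 °C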
Active calls of the source: *; . = no result shown. A selection: hits, their analogues and other compounds. The true share with any hit is near 9.3%. Rule as the data show it, unless noted: active = inhibition above about 30%; inactive = the rest.

SMILES	PostGolgi yeast	tolC growth inh	hDAT+cocaine	D1 allo mod	PostGolgi ctrl	E coli WT exp
Clc1c(CSc2nc3ccccc3o2)nc2sccn12	-2.0	19.2	-1.6	-1.05	36.2*	0.0
Cc1cc(Cl)c2c(c1)[C@]1(C(=O)N2)[C@@H]2C(=O)N(Cc3ccccc3)C(=O)[C@@H]2[C@@H]2CCCN21	-5.8	17.1	0.283	0.0186	17.3	-1.0
Cc1onc(-c2c(Cl)cccc2Cl)c1C(=O)N/N=C(\N)COc1ccc(Cl)cc1	2.0	.	-0.756	.	32.2*	25.0
Cc1c(Cc2ccccc2)sc(NC(=O)Cc2ccccc2)c1C(N)=O	.	.	-0.031	.	.	.
CC(C(=O)Nc1ccccc1-c1ccccc1)N1CCN(C(=O)c2ccco2)CC1 (stereo not drawn)	.	5.5	.	0.476	.	.
O=C(Oc1ccc([N+](=O)[O-])cc1)c1cc(-c2ccccc2)nc2ccccc12	12.7	.	-0.222	.	42.4*	-6.0
Oc1ccc2ccccc2c1/C=N/Nc1nnc(-c2ncc[nH]2)c2ccccc12	9.3	.	0.964	.	39.0*	9.0
Cc1ccccc1-c1nnc(SCc2ccccc2F)o1	12.3	64.1*	-0.229	1.24	5.4	-9.0
Cc1ccc(S(=O)(=O)N(c2nc(N(C)C)nc(N(C)C)n2)n2cnnc2)cc1	11.4	.	-0.456	.	9.2	-6.0
O=C1c2cccc3c(O)ccc(c23)C(=O)N1Cc1ccccc1	30.4*	.	-0.192	.	22.6	-2.0
COc1ccc(CCNC(=O)C(=O)N2CCCCC2)cc1OC	.	.	-0.688	.	.	.
O=C(COC(=O)c1ccccc1Nc1ccccc1)NCc1ccco1	-4.9	-1.0	-0.172	-0.328	31.6*	-10.0
Cc1ccc(-n2c(=O)[nH]c3cc(C(=O)NC4CCN(Cc5ccccc5)CC4)ccc3c2=O)cc1	12.8	.	-1.32	.	3.5	-1.0
COC(=O)c1sc(Nc2ccccc2)nc1C	-3.0	10.1	0.67	0.113	23.5	-2.0
CCOc1ccccc1-c1ccc(C(=O)NCc2ccccc2)o1	.	.	0.574	.	.	.
Cc1ccc(OCc2nnc(SCC(=O)CC(=O)Nc3ccccc3)o2)cc1	-9.3	2.1	-0.546	0.171	33.0*	11.0
Cc1cccc(C)c1NC(=O)C(c1cccs1)N(Cc1ccco1)C(=O)Cn1nnc2ccccc21 (stereo not drawn)	-3.6	64.3*	-0.263	0.0242	17.6	-12.0
COc1ccc(-c2[nH]c(-c3ccccc3)nc2SCC(=O)NC2CCCC2)cc1	.	.	4.71*	.	.	.
Cc1ccccc1CSc1n[nH]c(NS(=O)(=O)c2ccccc2)n1	-15.2	.	-0.713	.	2.4	8.0
CCOc1cc(C(=O)OCC(=O)NCc2ccco2)cc(OCC)c1OCC	-0.5	1.9	0.222	0.773	-2.4	-8.0
Cc1ccc(NC(=O)C2CC(=O)N(c3ccc4c5c(cccc35)CC4)C2)cc1 (stereo not drawn)	-3.0	.	-0.397	.	30.6*	-12.0
COc1cc2cc(CN(Cc3nnnn3Cc3ccco3)C3CCCCC3)c(=O)[nH]c2cc1OC	-0.5	20.4	3*	2.53	8.0	3.0
CC(NC(=O)COc1cc(=O)n(C)c2ccccc12)c1ccc2c(c1)OCCO2 (stereo not drawn)	8.3	3.5	1.68*	0.177	-0.6	2.0
O=c1c2c3nc4ccccc4nc3n(-c3ccc4c(c3)OCCO4)c2ncn1C1CCCC1	.	0.6	0.0882	-0.935	.	.
O=C1c2cccnc2C(=O)N1Cc1ccccc1	7.2	-14.3	-1.04	3.63	3.7	-8.0
SMILES	PostGolgi yeast	tolC growth inh	hDAT+cocaine	D1 allo mod	PostGolgi ctrl	E coli WT exp
CCCCCSc1nnc(-c2cc(Br)ccc2N)c(=O)[nH]1	0.8	100.0*	-0.328	-0.0211	11.4	5.0
CC(C)(C)c1ccc(OCC(=O)NCc2ccco2)c(Br)c1	6.5	100.0*	0.95	0.023	11.9	3.0
CC(=O)c1ccc(NC(=O)C2CCCN2S(=O)(=O)c2cccc3cccnc23)cc1 (stereo not drawn)	4.6	1.8	-0.79	-0.0176	31.3*	6.0
CN(CCCNC(=O)COc1cc(=O)n(C)c2ccccc12)Cc1ccccc1	6.0	-14.4	-0.0388	0.212	4.8	-5.0
Cc1ccc(N2CN=c3s/c(=C\c4ccccn4)c(=O)n3C2)cc1	4.0	8.3	0.226	-1.56	-2.0	4.0
CNc1nc(-c2ccccn2)nnc1-c1ccccc1	13.7	.	-0.0693	.	9.5	32.0
COc1ccc(C2C(C#N)=C(N)N3C(=C2C#N)Sc2ccccc23)cc1 (stereo not drawn)	-7.5	14.6	0.164	0.391	30.3*	-4.0
O=C(NC1CCCC1)c1sc(=S)n2c1[nH]c(=O)c1ccccc12	3.9	100.0*	-1.16	-2.14	51.2*	1.0
O=C(c1ccco1)N1CCN(C/C=C/c2ccccc2)CC1	-5.4	-14.8	-0.0217	-0.145	-15.5	4.0
Cc1ccc(-n2ncc3c(N4CCCC4)ncnc32)c(C)c1	0.5	-2.6	-0.2	.	33.0*	3.0
CCCCCCNC(=O)N[C@@H](C(=O)NCCC[C@H]1CN2C(=NC[C@@H]2Cc2ccccc2)N1CCc1cccc(OC)c1)C(C)C	.	.	-2.99*	.	.	.
COc1ccc(NC2=NC3(CCCCC3)N=C(N)N2)cc1	5.8	22.7	0.152	-1.78	-6.3	12.0
O=C(Cc1cccs1)N(Cc1cccs1)C1(C(=O)NC2CCCCC2)CCCCC1	0.5	.	-0.984	.	30.9*	-5.0
CCc1nc(SCC(=O)N2CCC(Cc3ccccc3)CC2)c2c(=O)n(C)c(=O)n(C)c2n1	19.1	.	0.162	.	40.0*	-6.0
COc1ccc(OC(=O)c2cnn(-c3ccccc3)c2C)cc1	10.2	.	0.199	.	3.5	6.0
CC(C)COC(=O)c1ccc2c(c1O)C(=O)c1ccccc1C2=O	103.9*	.	-0.109	.	22.8	-4.0
CC(C)(CO)Nc1ccc([N+](=O)[O-])cc1[N+](=O)[O-]	-3.0	.	-2.64*	.	4.6	7.0
Cc1[nH]c(-c2ccc3c(c2)OCO3)nc1C(=O)O	-1.5	.	0.848	.	30.6*	-14.0
NC(N)=N/N=C/c1ccc(OCc2ccccc2Cl)cc1	10.9	.	0.531	.	36.2*	99.0*
C/C(=C1/SC(N2CCCC2)=NC1=O)c1ccc(Br)cc1	-0.9	25.1	1.68	2.67	32.6*	20.0
